Assay results as given in ChEMBL document CHEMBL4406880, “Design, synthesis, and bioactivity of dihydropyrimidine derivatives as kinesin spindle protein inhibitors” (Bioorg Med Chem, 2019).

Experiments:
Assay type in all cases: functional
U-251 [1] = test: Growth inhibition of human U251 cells assessed as cell viability at 100 uM incubated for 48 hrs by sulforhodamine B assay; conditions: U-251, 48 h, read-out: Activity
MDA-MB-231 [2] = test: Growth inhibition of human MDA-MB-231 cells assessed as cell viability at 1 uM incubated for 48 hrs by sulforhodamine B assay; conditions: MDA-MB-231, 48 h, read-out: Activity
MDA-MB-231 [3] = test: Growth inhibition of human MDA-MB-231 cells incubated for 48 hrs by sulforhodamine B assay; conditions: MDA-MB-231, 48 h
How it was run: (§1)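 NCI-60 five-dose SRB assay in RPMI 1640 with 5% FBS, 37 °C, 5% CO2. Compound given at five tenfold dilutions, 0.01–100 µM, for 48 h. Adherent cells fixed with TCA, suspension cells with 16% final TCA. Bound SRB read at 515 nm and growth calculated against time-zero and untreated controls. GI50 taken from dose–response curves as the concentration giving a 50% decrease in net cell growth.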

BT-549 = test: Growth inhibition of human BT549 cells assessed as cell viability at 0.001 uM incubated for 48 hrs by sulforhodamine B assay relative to control; conditions: BT-549, 48 h, read-out: Activity
HCT-15 = test: Growth inhibition of human HCT15 cells assessed as cell viability at 100 uM incubated for 48 hrs by sulforhodamine B assay; conditions: HCT-15, 48 h, read-out: Activity
SN12C = test: Growth inhibition of human SN12C cells incubated for 48 hrs by sulforhodamine B assay
How it was run: (§2)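 NCI-60 five-dose assay, SRB end-point, same culture conditions. Compound is tested at tenfold dilutions of 0.01, 0.1, 1, 10 and 100 µM for 48 h at 37 °C, with DMSO/PBS vehicle controls. Percentage growth at each concentration is taken against untreated cells and a time-zero plate. GI50 is 50% net growth decrease, TGI is total growth inhibition, and LC50 is 50% loss of initial cells.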

UACC-257 = test: Growth inhibition of human UACC257 cells incubated for 48 hrs by sulforhodamine B assay; conditions: UACC-257, 48 h
How it was run: (§3)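 NCI-60 five-dose SRB assay. Cells were exposed for 48 h to tenfold dilutions of 0.01, 0.1, 1, 10 and 100 µM, in RPMI 1640 with 5% FBS. Plates fixed with TCA at the time of drug addition served as the time-zero reference. GI50 is the concentration giving a 50% reduction in net growth. TGI is total growth inhibition. LC50 is a net 50% loss of the initial cells.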

HOP-62 = test: Growth inhibition of human HOP62 cells assessed as cell viability at 0.001 uM incubated for 48 hrs by sulforhodamine B assay relative to control; conditions: HOP-62, 48 h, read-out: Activity
T47D = test: Growth inhibition of human T47D cells incubated for 48 hrs by sulforhodamine B assay; how it was run: as §3
NCI-H460 = test: Growth inhibition of human NCI-H460 cells incubated for 48 hrs by sulforhodamine B assay; conditions: NCI-H460, 48 h; how it was run: as §1
HL-60(TB) = test: Growth inhibition of human HL-60(TB) cells incubated for 48 hrs by sulforhodamine B assay; conditions: HL-60, 48 h; how it was run: as §2
SW-620 = test: Growth inhibition of human SW620 cells incubated for 48 hrs by sulforhodamine B assay; conditions: SW-620, 48 h; how it was run: as §3
NCI-H226 = test: Growth inhibition of human NCI-H226 cells assessed as cell viability at 100 uM incubated for 48 hrs by sulforhodamine B assay; conditions: NCI-H226, 48 h, read-out: Activity
MDA-MB-435 = test: Growth inhibition of human MDA-MB-435 cells incubated for 48 hrs by sulforhodamine B assay; conditions: MDA-MB-435, 48 h; how it was run: as §1
U-251 [4] = test: Growth inhibition of human U251 cells incubated for 48 hrs by sulforhodamine B assay; conditions: U-251, 48 h; how it was run: as §3
SK-MEL-28 = test: Growth inhibition of human SK-MEL-28 cells assessed as cell viability at 1 uM incubated for 48 hrs by sulforhodamine B assay; conditions: SK-MEL-28, 48 h, read-out: Activity
SK-MEL-5 = test: Growth inhibition of human SK-MEL-5 cells assessed as cell viability at 1 uM incubated for 48 hrs by sulforhodamine B assay; conditions: SK-MEL-5, 48 h, read-out: Activity
CAKI-1 = test: Growth inhibition of human Caki1 cells incubated for 48 hrs by sulforhodamine B assay; conditions: CAKI-1, 48 h
How it was run: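 NCI-60 five-dose mode: five tenfold dilutions (0.01, 0.1, 1, 10, 100 µM) are applied for 48 h to cells in RPMI 1640 with 5% FBS at 37 °C. Endpoint is TCA fixation with sulforhodamine B read at 515 nm. % growth comes from the 0 h and control absorbances. GI50 is the concentration giving a 50% reduction in net cell growth.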

UACC-62 = test: Growth inhibition of human UACC62 cells assessed as cell viability at 0.001 uM incubated for 48 hrs by sulforhodamine B assay relative to control; conditions: UACC-62, 48 h, read-out: Activity
[5] = read-out: LC50 (the source's name)
[6] = read-out: pLC50 (the source's name) (converted)

`CC1=C(C(=O)OCc2ccccc2)C(c2ccc3c(c2)OCO3)n2c(nc3ccccc32)N1` (racemic) showed a viability at 100 µM (U-251 [1]) of 3%, a viability at 1 µM (MDA-MB-231 [2]) of 56% and a GI50 (MDA-MB-231 [3]; read-out: GI50) of 85.7 µM. The CC50 (MDA-MB-231 [3]; [5]) was > 100 µM, the TGI (MDA-MB-231 [3]; read-out: TGI) was > 100 µM and the GI50 (MDA-MB-231 [3]; read-out: pGI50 (converted)) was 85.1 µM. For the same compound, the CC50 (MDA-MB-231 [3]; [6]) was > 100 µM, the TGI (MDA-MB-231 [3]; read-out: pTGI) was > 100 µM and the viability at 0.001 µM (BT-549) was 95%. The viability at 100 µM (HCT-15) was 19%, the CC50 (SN12C; [5]) was > 100 µM and the TGI (SN12C; read-out: TGI) was > 100 µM. For the same compound, the CC50 (SN12C; [6]) was > 100 µM, the TGI (SN12C; read-out: pTGI) was > 100 µM and the GI50 (UACC-257; read-out: GI50) was 0.98 µM. The LC50 (concentration killing 50% of the initial cells) (UACC-257; read-out: LC50) was > 100 µM, the TGI (UACC-257; read-out: TGI) was > 100 µM and the GI50 (UACC-257; read-out: pGI50 (converted)) was 0.977 µM. The LC50 (concentration killing 50% of the initial cells) (UACC-257; read-out: pLC50 (converted)) was > 100 µM, the TGI (UACC-257; read-out: pTGI) was > 100 µM and the viability at 0.001 µM (HOP-62) was 91%. For the same compound, the GI50 (T47D; read-out: GI50) was 0.48 µM, the CC50 (T47D; [5]) was > 100 µM and the TGI (T47D; read-out: TGI) was > 100 µM. For the same compound, the GI50 (T47D; read-out: pGI50 (converted)) was 0.479 µM, the CC50 (T47D; [6]) was > 100 µM and the TGI (T47D; read-out: pTGI) was > 100 µM. The GI50 (NCI-H460; read-out: GI50) was 0.36 µM, the CC50 (NCI-H460; [5]) was > 100 µM and the TGI (NCI-H460; read-out: TGI) was > 100 µM. The GI50 (NCI-H460; read-out: pGI50 (converted)) was 0.363 µM, the CC50 (NCI-H460; [6]) was > 100 µM and the TGI (NCI-H460; read-out: pTGI) was > 100 µM. The GI50 (HL-60(TB); read-out: GI50) was 0.34 µM, the CC50 (HL-60(TB); [5]) was > 100 µM and the TGI (HL-60(TB); read-out: TGI) was > 100 µM. For the same compound, the GI50 (HL-60(TB); read-out: pGI50 (converted)) was 0.339 µM, the CC50 (HL-60(TB); [6]) was > 100 µM and the TGI (HL-60(TB); read-out: pTGI) was > 100 µM. The GI50 (SW-620; read-out: GI50) was 0.39 µM, the LC50 (concentration causing 50% net loss of initial cells) (SW-620; read-out: LC50) was > 100 µM and the TGI (SW-620; read-out: TGI) was > 100 µM. For the same compound, the GI50 (SW-620; read-out: pGI50 (converted)) was 0.389 µM, the LC50 (concentration causing 50% net loss of initial cells) (SW-620; read-out: pLC50 (converted)) was > 100 µM and the TGI (SW-620; read-out: pTGI) was > 100 µM. The viability at 100 µM (NCI-H226) was 64%, the GI50 (MDA-MB-435; read-out: GI50) was 0.08 µM and the LC50 (MDA-MB-435; read-out: LC50) was > 100 µM. For the same compound, the TGI (MDA-MB-435; read-out: TGI) was 0.35 µM, the GI50 (MDA-MB-435; read-out: pGI50 (converted)) was 0.0851 µM and the LC50 (MDA-MB-435; read-out: pLC50 (converted)) was > 100 µM. The TGI (MDA-MB-435; read-out: pTGI (converted)) was 0.347 µM, the GI50 (U-251 [4]; read-out: GI50) was 0.46 µM and the LC50 (U-251 [4]; read-out: LC50) was > 100 µM. The TGI (U-251 [4]; read-out: TGI) was > 100 µM, the GI50 (U-251 [4]; read-out: pGI50 (converted)) was 0.427 µM and the LC50 (U-251 [4]; read-out: pLC50 (converted)) was > 100 µM. The TGI (U-251 [4]; read-out: pTGI) was > 100 µM, the viability at 1 µM (SK-MEL-28) was 63% and the viability at 1 µM (SK-MEL-5) was 32%. The GI50 (CAKI-1; read-out: GI50) was 0.28 µM, the CC50 (CAKI-1; [5]) was > 100 µM and the TGI (CAKI-1; read-out: TGI) was > 100 µM. The GI50 (CAKI-1; read-out: pGI50 (converted)) was 0.282 µM, the CC50 (CAKI-1; [6]) was > 100 µM and the TGI (CAKI-1; read-out: pTGI) was > 100 µM. It also gave a viability at 0.001 µM (UACC-62) of 90%.
